ChEMBL document CHEMBL1811814, “Synthesis and evaluation of indole, pyrazole, chromone and pyrimidine based conjugates for tumor growth inhibitory activities--development of highly efficacious cytotoxic agents” (Eur J Med Chem, 2010)

How the values were obtained:
Format in all cases: functional
SF-295 = assay: Growth inhibition of human SF295 cells
ACHN = assay: Growth inhibition of human ACHN cells assessed tumor cell growth at 10^-5 M; design: scale not given: the % may be the effect or the level left
How it was run: (§1)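 NCI 60-human-tumor-cell-line panel screen. Each compound was tested at a single concentration of 10^-5 M, and percent growth of tumor cells was recorded for each cell line. Growth inhibition was expressed from these percent-growth values.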

Malme-3M [1] = assay: Growth inhibition of human MALME-3M cells assessed tumor cell growth at 10^-5 M; design: scale not given: the % may be the effect or the level left; how it was run: as §1
SF-268 = assay: Growth inhibition of human SF268 cells assessed tumor cell growth at 10^-5 M; design: scale not given: the % may be the effect or the level left; how it was run: as §1
M14 = assay: Growth inhibition of human M14 cells assessed tumor cell growth at 10^-5 M; design: scale not given: the % may be the effect or the level left; how it was run: as §1
[2] = Growth inhibition of human […] cells assessed tumor cell growth at 10^-5 M; design: scale not given: the % may be the effect or the level left; how it was run: as §1
SK-OV-3 = assay: Growth inhibition of human SKOV3 cells assessed tumor cell growth at 10^-5 M; design: scale not given: the % may be the effect or the level left; how it was run: as §1
A549 = assay: Growth inhibition of human A549 cells assessed tumor cell growth at 10^-5 M; design: scale not given: the % may be the effect or the level left; how it was run: as §1
SNB-19 [3] = assay: Growth inhibition of human SNB19 cells assessed tumor cell growth at 10^-5 M; design: scale not given: the % may be the effect or the level left
How it was run: (§2)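 Single-dose screen at 10^-5 M across the 60 human tumor cell line panel, run to NCI standards. The value is the percent growth of each cell line in the presence of compound. Compounds active at this dose moved on to five-concentration testing (10^-4 to 10^-8 M).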

MCF7 = assay: Growth inhibition of human MCF7 cells assessed tumor cell growth at 10^-5 M; design: scale not given: the % may be the effect or the level left; how it was run: as §1
SNB-19 [4] = assay: Growth inhibition of human SNB19 cells
SN12C = assay: Growth inhibition of human SN12C cells
COLO 205 = assay: Growth inhibition of human COLO205 cells assessed tumor cell growth at 10^-5 M; design: scale not given: the % may be the effect or the level left; how it was run: as §1
IGROV-1 [5] = assay: Growth inhibition of human IGROV1 cells
How it was run: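 Follow-up panel testing at five concentrations (10^-4, 10^-5, 10^-6, 10^-7 and 10^-8 M) across the 60 human tumor cell lines. GI50 was obtained for each line from the concentration-response data, with the panel average GI50 also reported.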

Malme-3M [6] = assay: Growth inhibition of human MALME-3M cells
RXF 393 = assay: Growth inhibition of human RXF393 cells assessed tumor cell growth at 10^-5 M; design: scale not given: the % may be the effect or the level left; how it was run: as §1
SNB-75 [7] = assay: Growth inhibition of human SNB75 cells
KM12 [8] = assay: Growth inhibition of human KM12 cells
HOP-62 = assay: Growth inhibition of human HOP62 cells
[9] = Growth inhibition of human Hs 578T cells
NCI-H23 = assay: Growth inhibition of human NCI-H23 cells
MDA-MB-231 = assay: Growth inhibition of human MDA-MB-231 cells assessed tumor cell growth at 10^-5 M; design: scale not given: the % may be the effect or the level left; how it was run: as §1
NCI-H522 = assay: Growth inhibition of human NCI-H522 cells assessed tumor cell growth at 10^-5 M; design: scale not given: the % may be the effect or the level left; how it was run: as §1
HT-29 [10] = assay: Growth inhibition of human HT-29 cells assessed tumor cell growth at 10^-5 M; design: scale not given: the % may be the effect or the level left; how it was run: as §1
T47D [11] = assay: Growth inhibition of human T47D cells
SNB-75 [12] = assay: Growth inhibition of human SNB75 cells assessed tumor cell growth at 10^-5 M; design: scale not given: the % may be the effect or the level left; how it was run: as §2
CCRF-CEM [13] = assay: Growth inhibition of human CCRF-CEM cells assessed tumor cell growth at 10^-5 M; design: scale not given: the % may be the effect or the level left; how it was run: as §1
MDA-MB-468 [14] = assay: Growth inhibition of human MDA-MB-468 cells assessed tumor cell growth at 10^-5 M; design: scale not given: the % may be the effect or the level left; how it was run: as §1
EKVX = assay: Growth inhibition of human EKVX cells assessed tumor cell growth at 10^-5 M; design: scale not given: the % may be the effect or the level left; how it was run: as §1
SW-620 = assay: Growth inhibition of human SW620 cells
A498 = assay: Growth inhibition of human A498 cells assessed tumor cell growth at 10^-5 M; design: scale not given: the % may be the effect or the level left; how it was run: as §1
HL-60(TB) [15] = assay: Growth inhibition of human HL-60(TB) cells assessed tumor cell growth at 10^-5 M; design: scale not given: the % may be the effect or the level left
How it was run: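 HL-60(TB), part of the 60-line panel, tested at a single concentration of 10^-5 M. The read-out is percent tumor cell growth relative to untreated growth.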

SK-MEL-5 = assay: Growth inhibition of human SK-MEL-5 cells assessed tumor cell growth at 10^-5 M; design: scale not given: the % may be the effect or the level left; how it was run: as §1
KM12 [16] = assay: Growth inhibition of human KM12 cells assessed tumor cell growth at 10^-5 M; design: scale not given: the % may be the effect or the level left; how it was run: as §1
IGROV-1 [17] = assay: Growth inhibition of human IGROV1 cells assessed tumor cell growth at 10^-5 M; design: scale not given: the % may be the effect or the level left; how it was run: as §1
HT-29 [18] = assay: Growth inhibition of human HT-29 cells
DU-145 = assay: Growth inhibition of human DU145 cells
CCRF-CEM [19] = assay: Growth inhibition of human CCRF-CEM cells
T47D [20] = assay: Growth inhibition of human T47D cells assessed tumor cell growth at 10^-5 M; design: scale not given: the % may be the effect or the level left; how it was run: as §2
OVCAR-5 = assay: Growth inhibition of human OVCAR5 cells assessed tumor cell growth at 10^-5 M; design: scale not given: the % may be the effect or the level left; how it was run: as §1
UACC-62 [21] = assay: Growth inhibition of human UACC62 cells assessed tumor cell growth at 10^-5 M; design: scale not given: the % may be the effect or the level left; how it was run: as §2
HL-60(TB) [22] = assay: Growth inhibition of human HL-60(TB) cells
NCI-H226 = assay: Growth inhibition of human NCI-H226 cells
K562 = assay: Growth inhibition of human K562 cells assessed tumor cell growth at 10^-5 M; design: scale not given: the % may be the effect or the level left; how it was run: as §1
MOLT-4 = assay: Growth inhibition of human MOLT4 cells assessed tumor cell growth at 10^-5 M; design: scale not given: the % may be the effect or the level left; how it was run: as §1
UACC-62 [23] = assay: Growth inhibition of human UACC62 cells
TK-10 = assay: Growth inhibition of human TK10 cells assessed tumor cell growth at 10^-5 M; design: scale not given: the % may be the effect or the level left; how it was run: as §2
U-251 = assay: Growth inhibition of human U251 cells
NCI-H460 = assay: Growth inhibition of human NCI-H460 cells
MDA-MB-468 [24] = assay: Growth inhibition of human MDA-MB-468 cells
[25] = read-out: LC50 (the source's name)

CC1=NN(c2cccc(Cl)c2)C(=O)/C1=C\c1c(O)ccc2ccccc12
GI50 (SF-295): 22.9 µM
CC50 (SF-295; [25]): > 100 µM
Activity (ACHN): -36.07%
Activity (Malme-3M [1]): 58.97%
Activity (SF-268): 47.23%
Activity (M14): 18.24%
Activity [2]: 96.44%
Activity (SK-OV-3): 28.27%
Activity (A549): 60.45%
Activity (SNB-19 [3]): 31.43%
Activity (MCF7): 3.07%
GI50 (SNB-19 [4]): 45.7 µM
CC50 (SNB-19 [4]; [25]): > 100 µM
GI50 (SN12C): > 100 µM
CC50 (SN12C; [25]): > 100 µM
Activity (COLO 205): -80.64%
GI50 (IGROV-1 [5]): 26.9 µM
CC50 (IGROV-1 [5]; [25]): > 100 µM
GI50 (Malme-3M [6]): 29.5 µM
CC50 (Malme-3M [6]; [25]): > 100 µM
Activity (RXF 393): -76.85%
GI50 (SNB-75 [7]): 0.9 µM
CC50 (SNB-75 [7]; [25]): > 100 µM
GI50 (KM12 [8]): > 100 µM
CC50 (KM12 [8]; [25]): > 100 µM
GI50 (HOP-62): 31.6 µM
CC50 (HOP-62; [25]): > 100 µM
GI50 [9]: 32.3 µM
CC50 [9, 25]: > 100 µM
GI50 (NCI-H23): > 100 µM
LC50 (concentration killing 50% of cells) (NCI-H23): > 100 µM
Activity (MDA-MB-231): 4.08%
Activity (NCI-H522): -11.28%
Activity (HT-29 [10]): 13.48%
GI50 (T47D [11]): > 100 µM
CC50 (T47D [11]; [25]): > 100 µM
Activity (SNB-75 [12]): 10.3%
Activity (CCRF-CEM [13]): 36.33%
Activity (MDA-MB-468 [14]): 34.53%
Activity (EKVX): 51.27%
GI50 (SW-620): > 100 µM
CC50 (SW-620; [25]): > 100 µM
Activity (A498): 107.38%
Activity (HL-60(TB) [15]): 104.49%
Activity (SK-MEL-5): -82.5%
Activity (KM12 [16]): 21.17%
Activity (IGROV-1 [17]): 33.94%
GI50 (HT-29 [18]): > 100 µM
CC50 (HT-29 [18]; [25]): > 100 µM
GI50 (DU-145): 70.7 µM
CC50 (DU-145; [25]): > 100 µM
GI50 (CCRF-CEM [19]): 97.7 µM
CC50 (CCRF-CEM [19]; [25]): > 100 µM
Activity (T47D [20]): 2.21%
Activity (OVCAR-5): 16.91%
Activity (UACC-62 [21]): 82.71%
GI50 (HL-60(TB) [22]): > 100 µM
CC50 (HL-60(TB) [22]; [25]): > 100 µM
GI50 (NCI-H226): 47.8 µM
CC50 (NCI-H226; [25]): > 100 µM
Activity (K562): 99.09%
Activity (MOLT-4): 44.19%
GI50 (UACC-62 [23]): 39.8 µM
CC50 (UACC-62 [23]; [25]): > 100 µM
Activity (TK-10): 17.23%
GI50 (U-251): 40.7 µM
CC50 (U-251; [25]): > 100 µM
GI50 (NCI-H460): > 100 µM
CC50 (NCI-H460; [25]): > 100 µM
GI50 (MDA-MB-468 [24]): 17.7 µM
CC50 (MDA-MB-468 [24]; [25]): > 100 µM
